According to ChEMBL document CHEMBL5143669, “Stapled peptides as scaffolds for developing radiotracers for intracellular targets: Preliminary evaluation of a radioiodinated MDM2-binding stapled peptide in the SJSA-1 osteosarcoma model” (Bioorg Med Chem Lett, 2022):

Tests used:
[1] = Lipophilicity, logD of the compound using n-octanol and phosphate-buffered saline at pH 7.4 by the shake flask method; format: physicochemical
Outline: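 Shake-flask partition of the 125I-labeled peptide between n-octanol and PBS pH 7.4; logD from n = 4.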

[2] = Stability in human serum assessed as intact peptide level at 37 degC incubated for 1 hr by RP-HPLC analysis; format: ADME, cell-free; conditions: read-out: Drug uptake
Outline: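 125I-labeled peptide was incubated in human serum at 37 °C for up to 72 h. Aliquots were run by RP-HPLC (RP-18 column, ethanol/0.05 M sodium acetate pH 5.5 gradient, 1 mL/min), and intact peptide was expressed as percentage of injected activity.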

[3] = Drug uptake in MDM2-amplified human SJSA-1 cells expressing wild type p53 at 5 to 50 uM incubated for 1 hr; format: ADME, cell-based; conditions: sjsa-1, 1 h, dose 5-50 µM
Outline: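 SJSA-1 cells (MDM2-amplified, wild-type p53) in 24-well plates were incubated 1 h with 125I-labeled peptide in serum-free RPMI-1640, with or without unlabeled parent peptide (5–50 μM) for blocking. They were then washed three times with PBS and lysed; retained activity was normalized to well protein (%/mg protein). Triplicates, mean ± SD.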

[4] = Drug uptake in MDM2-amplified human SJSA-1 cells expressing wild type p53 at 5 to 50 uM incubated for 60 mins; format: ADME, cell-based; conditions: sjsa-1, 1 h, dose 5-50 µM
Outline: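 For uptake kinetics, SJSA-1 cells in serum-free RPMI-1640 were incubated 30–120 min with 125I-labeled peptide, with or without 50 μM unlabeled parent peptide. Cells were washed with PBS and lysed, and uptake was normalized to protein (%/mg protein). Triplicates, mean ± SD.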

[5] = Drug uptake in MDM2-amplified human SJSA-1 cells expressing wild type p53 assessed as initially bound radioactivity incubated for 1 hrs subsequently re-incubating the cells with fresh medium for up to 2 hrs; format: ADME, cell-based; conditions: sjsa-1, 1 h
Outline: (§1)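 SJSA-1 cells were loaded with 125I-labeled peptide for 1 h, then reincubated in fresh medium for 0.5–2 h. Cell-retained activity and cumulative release into the supernatant were expressed as percentage of initially bound activity.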

[6] = Drug uptake in MDM2-amplified human SJSA-1 cells expressing wild type p53 assessed as initially bound radioactivity incubated for 1.5 hrs subsequently re-incubating the cells with fresh medium for up to 2 hrs; format: ADME, cell-based; conditions: sjsa-1, 1.5 h; outline: as §1
[7] = Biodistribution in Kidney of athymic mouse xenografted with human SJSA-1 cells at 166.5 kBq, iv after 30 mins by automated gamma counting method; format: ADME, organism-based; conditions: in vivo, 0.5 h
Outline: (§2)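 125I-labeled peptide (166.5 kBq in 100 μL) was injected via tail vein into athymic mice bearing flank SJSA-1 xenografts, n = 5 per time point. Tumors, blood and major organs were gamma-counted at 0.5, 2, 6 and 24 h post-injection. Values are %ID/g.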

[8] = Biodistribution in Thyroid of athymic mouse xenografted with human SJSA-1 cells at 166.5 kBq, iv after 30 mins by automated gamma counting method; format: ADME, organism-based, Thyroid gland; conditions: in vivo, 0.5 h
Outline: (§3)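 Athymic mice bearing flank SJSA-1 xenografts received 125I-SIB-labeled peptide (166.5 kBq, 100 μL) by tail vein; groups of five per time point. Tumor, blood and organs were taken at 0.5–24 h and counted by gamma counter; values expressed as %ID/g.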

[9] = Biodistribution in Muscle of athymic mouse xenografted with human SJSA-1 cells at 166.5 kBq, iv after 30 mins by automated gamma counting method; format: ADME, organism-based, Muscle tissue; conditions: in vivo, 0.5 h; outline: as §2
[10] = Biodistribution in Blood of athymic mouse xenografted with human SJSA-1 cells at 166.5 kBq, iv after 30 mins by automated gamma counting method; format: ADME, organism-based; conditions: in vivo, 0.5 h; outline: as §2
[11] = Biodistribution in Tumor of athymic mouse xenografted with human SJSA-1 cells at 166.5 kBq, iv after 30 mins by automated gamma counting method; format: ADME, organism-based, Neoplasm; conditions: in vivo, 0.5 h; outline: as §3
[12] = Biodistribution in Skin of athymic mouse xenografted with human SJSA-1 cells at 166.5 kBq, iv after 30 mins by automated gamma counting method; format: ADME, organism-based, Skin of body; conditions: in vivo, 0.5 h; outline: as §2
[13] = Biodistribution in Brain of athymic mouse xenografted with human SJSA-1 cells at 166.5 kBq, iv after 30 mins by automated gamma counting method; format: ADME, organism-based; conditions: in vivo, 0.5 h; outline: as §2
[14] = Biodistribution in Liver of athymic mouse xenografted with human SJSA-1 cells at 166.5 kBq, iv after 2 hrs by automated gamma counting method; format: ADME, organism-based; conditions: in vivo; outline: as §2
[15] = Biodistribution in Lung of athymic mouse xenografted with human SJSA-1 cells at 166.5 kBq, iv after 2 hrs by automated gamma counting method; format: ADME, organism-based; conditions: in vivo; outline: as §2
[16] = Biodistribution in Kidney of athymic mouse xenografted with human SJSA-1 cells at 166.5 kBq, iv after 2 hrs by automated gamma counting method; format: ADME, organism-based; conditions: in vivo; outline: as §2
[17] = Biodistribution in Urinary bladder of athymic mouse xenografted with human SJSA-1 cells at 166.5 kBq, iv after 2 hrs by automated gamma counting method; format: ADME, organism-based; conditions: in vivo; outline: as §3
[18] = Biodistribution in Stomach of athymic mouse xenografted with human SJSA-1 cells at 166.5 kBq, iv after 2 hrs by automated gamma counting method; format: ADME, organism-based; conditions: in vivo; outline: as §3
[19] = Biodistribution in Large intestine of athymic mouse xenografted with human SJSA-1 cells at 166.5 kBq, iv after 2 hrs by automated gamma counting method; format: ADME, organism-based; conditions: in vivo; outline: as §2
[20] = Biodistribution in Tumor of athymic mouse xenografted with human SJSA-1 cells at 166.5 kBq, iv after 2 hrs by automated gamma counting method; format: ADME, organism-based, Neoplasm; conditions: in vivo; outline: as §3
[21] = Biodistribution in Bone of athymic mouse xenografted with human SJSA-1 cells at 166.5 kBq, iv after 2 hrs by automated gamma counting method; format: ADME, organism-based, Bone element; conditions: in vivo; outline: as §2
[22] = Biodistribution in Brain of athymic mouse xenografted with human SJSA-1 cells at 166.5 kBq, iv after 2 hrs by automated gamma counting method; format: ADME, organism-based; conditions: in vivo; outline: as §2
[23] = Biodistribution in Kidney of athymic mouse xenografted with human SJSA-1 cells at 166.5 kBq, iv after 6 hrs by automated gamma counting method; format: ADME, organism-based; conditions: in vivo; outline: as §2
[24] = Biodistribution in Urinary bladder of athymic mouse xenografted with human SJSA-1 cells at 166.5 kBq, iv after 6 hrs by automated gamma counting method; format: ADME, organism-based; conditions: in vivo; outline: as §3
[25] = Biodistribution in Small intestine of athymic mouse xenografted with human SJSA-1 cells at 166.5 kBq, iv after 6 hrs by automated gamma counting method; format: ADME, organism-based; conditions: in vivo; outline: as §2
[26] = Biodistribution in Tumor of athymic mouse xenografted with human SJSA-1 cells at 166.5 kBq, iv after 6 hrs by automated gamma counting method; format: ADME, organism-based, Neoplasm; conditions: in vivo; outline: as §3
[27] = Biodistribution in Skin of athymic mouse xenografted with human SJSA-1 cells at 166.5 kBq, iv after 6 hrs by automated gamma counting method; format: ADME, organism-based, Skin of body; conditions: in vivo; outline: as §2
[28] = Biodistribution in Lung of athymic mouse xenografted with human SJSA-1 cells at 166.5 kBq, iv after 24 hrs by automated gamma counting method; format: ADME, organism-based; conditions: in vivo; outline: as §2
[29] = Biodistribution in Urinary bladder of athymic mouse xenografted with human SJSA-1 cells at 166.5 kBq, iv after 24 hrs by automated gamma counting method; format: ADME, organism-based; conditions: in vivo; outline: as §3
[30] = Biodistribution in Thyroid of athymic mouse xenografted with human SJSA-1 cells at 166.5 kBq, iv after 24 hrs by automated gamma counting method; format: ADME, organism-based, Thyroid gland; conditions: in vivo; outline: as §3
[31] = Biodistribution in Muscle of athymic mouse xenografted with human SJSA-1 cells at 166.5 kBq, iv after 24 hrs by automated gamma counting method; format: ADME, organism-based, Muscle tissue; conditions: in vivo; outline: as §2
[32] = Biodistribution in Blood of athymic mouse xenografted with human SJSA-1 cells at 166.5 kBq, iv after 24 hrs by automated gamma counting method; format: ADME, organism-based; conditions: in vivo; outline: as §2

## CC(=O)NC(CCCCNC(=O)c1cccc([125I])c1)C(=O)NCCCCCC(=O)N[C@H](C(=O)N[C@@H](CO)C(=O)N[C@@H](Cc1ccccc1)C(=O)N[C@@]1(C)CCCCCC/C=C/CCC[C@@](C)(C(=O)N[C@@H](CCC(=O)O)C(=O)N[C@@H](CC(N)=O)C(=O)N[C@@H](Cc2ccccc2)C(N)=O)NC(=O)[C@H](CC(C)C)NC(=O)[C@H](CC(C)C)NC(=O)[C@H](C)NC(=O)[C@H](Cc2c[nH]c3ccccc23)NC(=O)[C@H](Cc2ccc(O)cc2)NC(=O)[C@H](CCC(=O)O)NC1=O)[C@@H](C)O (some centres not stated)
[1]
  logD: 1.45
[2]
  remaining at 1 h: 98.2%
[3]
  Drug uptake: 12.4%
[4]
  Drug uptake: 142 %/mg protein
[5]
  Drug uptake: 72.8%
[6]
  Drug uptake: 66.4%
[7]
  Drug uptake: 3.06 % ID/g
[8]
  Drug uptake: 0.89 % ID/g
[9]
  Drug uptake: 0.16 % ID/g
[10]
  Drug uptake: 8.33 % ID/g
[11]
  Drug uptake: 1.8 % ID/g
[12]
  Drug uptake: 0.57 % ID/g
[13]
  Drug uptake: 0.24 % ID/g
[14]
  Drug uptake: 18.41 % ID/g
[15]
  Drug uptake: 2.72 % ID/g
[16]
  Drug uptake: 2.54 % ID/g
[17]
  Drug uptake: 0.58 % ID/g
[18]
  Drug uptake: 0.53 % ID/g
[19]
  Drug uptake: 0.24 % ID/g
[20]
  Drug uptake: 2.19 % ID/g
[21]
  Drug uptake: 0.33 % ID/g
[22]
  Drug uptake: 0.25 % ID/g
[23]
  Drug uptake: 2.5 % ID/g
[24]
  Drug uptake: 0.95 % ID/g
[25]
  Drug uptake: 3.84 % ID/g
[26]
  Drug uptake: 2.11 % ID/g
[27]
  Drug uptake: 1.22 % ID/g
[28]
  Drug uptake: 0.33 % ID/g
[29]
  Drug uptake: 0.29 % ID/g
[30]
  Drug uptake: 0.27 % ID/g
[31]
  Drug uptake: 0.16 % ID/g
[32]
  Drug uptake: 0.62 % ID/g
